Tests used:
B1 bradykinin receptor [1] = biological target: T1, B1 bradykinin receptor (Homo sapiens, UniProt P46663); experiment: Antagonist activity at human cloned B1 receptor expressed in african green monkey COS7 cells by calcium mobilization assay; format: functional, cell-based, COS-7
T1 sequence (P46663 whole entry): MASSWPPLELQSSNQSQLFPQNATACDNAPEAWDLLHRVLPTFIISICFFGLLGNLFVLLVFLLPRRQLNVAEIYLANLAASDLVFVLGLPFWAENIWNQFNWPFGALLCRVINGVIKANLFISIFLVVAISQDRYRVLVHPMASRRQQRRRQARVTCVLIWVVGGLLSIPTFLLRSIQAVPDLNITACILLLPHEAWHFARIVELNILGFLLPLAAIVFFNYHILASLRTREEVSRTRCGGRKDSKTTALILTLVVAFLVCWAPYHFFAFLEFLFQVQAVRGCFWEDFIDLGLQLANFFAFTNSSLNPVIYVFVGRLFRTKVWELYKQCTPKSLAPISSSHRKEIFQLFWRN
In short: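 Cos-7 cells (DMEM, 10% FBS, 37 °C, 6% CO2) transiently electroporated with 16 µg human B1 cDNA plus 50 µg aequorin cDNA, plated 12,000 cells/well and used 2–3 days later. Compounds serially diluted from 2 mM DMSO stocks in half-log steps, six concentrations in triplicate. Coelenterazine-loaded cells received compounds in HEPES assay buffer. Read-out was aequorin calcium luminescence, with desArg10HOE140 standards for basal and partial inhibition. Ki reported.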

B1 bradykinin receptor [2] = biological target: T1, B1 bradykinin receptor; experiment: Displacement of [3H]desArg from human B1 in human WI 38 cells; format: cell-based
In short: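 WI-38 fibroblasts, 50,000/well, grown overnight and primed with IL-1b 100 units/mL for 3 h to induce B1. Binding used ~1 nM [3H]-desArg10kallidin in HEPES/HBSS pH 7.4 with phenanthroline and bacitracin, 1 h at 4 °C, 0.5% final DMSO. Nonspecific binding was defined with 3 µM desArg10kallidin. Cells washed, SDS-solubilized and scintillation counted; logistic fit gave IC50, converted to Ki, ≥3 determinations.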

Ki (B1 bradykinin receptor [1])	Ki (B1 bradykinin receptor [2])	Compound
0.188 µM	0.021 µM	CC(C)COc1ccc(CN(CC(=O)NCc2ccccc2Cl)S(=O)(=O)c2ccc(CN3CCN(C)CC3)cc2)cc1Cl
0.037 µM	0.011 µM	COc1cc(CN(CC(=O)NCc2ccccc2Cl)S(=O)(=O)c2ccc(CN3CCN(C)CC3)cc2)ccc1OCC(C)C
0.267 µM	0.034 µM	COc1cc(CN(CC(=O)NCc2ccccc2Cl)S(=O)(=O)c2ccc(CN3CCCCC3)cc2)ccc1OCC(C)C
–	1.09 µM	O=C(O)CCNC(=O)CN(CCOc1cccc(Cl)c1)S(=O)(=O)c1ccc(Cl)cc1Cl
–	0.21 µM	COc1ccccc1CCNC(=O)CN(CCOc1ccc2c(c1)OCO2)S(=O)(=O)c1ccc(Cl)cc1Cl
–	0.41 µM	O=C(O)CCNC(=O)CN(CCOc1ccc2c(c1)CCC2)S(=O)(=O)c1ccc(Cl)cc1Cl
–	1.21 µM	COCCCNC(=O)CN(CCOc1ccc2c(c1)CCC2)S(=O)(=O)c1ccc(Cl)cc1Cl
–	2.2 µM	CNC(=O)CN(CCOc1ccc2c(c1)CCC2)S(=O)(=O)c1ccc(Cl)cc1Cl
–	13 µM	O=C(O)CCNC(=O)CN(CCOc1ccccc1)S(=O)(=O)c1ccc(Cl)cc1Cl
–	0.113 µM	CC(C)COc1ccc(CN(CC(=O)NCc2ccccc2Cl)S(=O)(=O)c2ccc(CN3CCN(C)CC3)cc2)cc1
0.463 µM	0.149 µM	COc1cc(CN(CC(=O)NCc2ccccc2Cl)S(=O)(=O)c2ccc(CN3CCOCC3)cc2)ccc1OCC(C)C
0.497 µM	0.093 µM	COc1cc(CN(CC(=O)NCc2ccccc2Cl)S(=O)(=O)c2ccc(CN(C)C)cc2)ccc1OCC(C)C
–	1.57 µM	O=C(O)CCNC(=O)CN(CCOc1ccc2c(c1)OCO2)S(=O)(=O)c1ccc(Cl)cc1Cl

Source: ChEMBL document CHEMBL1139266, “Sulfonamido-aryl ethers as bradykinin B1 receptor antagonists” (Bioorg Med Chem Lett, 2009)
